Published values collected from several papers.
Lines come from different studies, so protocols differ.
Target: Dual specificity tyrosine-phosphorylation-regulated kinase 1A (DYRK1A, Homo sapiens, UniProt Q13627)

SMILES	observed	method	concentration	remaining binding [%]
O=C(c1ccc(Nc2ncc(Cl)c(-c3cc4ccccc4s3)n2)cc1)N1CCC(N2CCCC2)CC1	binding	competition with immobilised ligand	1 µM	11
COc1ncc2cc3ccccc3nc2c1C#N	cell-free assay	competition with immobilised ligand	5 µM	74
CSc1cccnc1N1CCN(Cc2nc3ccccc3[nH]2)CC1	cell-free assay	competition with immobilised ligand	1 µM	79
O=C(Nc1c[nH]nc1C(=O)NC1CCNCC1)c1cc(F)cc(F)c1	binding	competition with immobilised ligand	1 µM	19
O=C(O)[C@H]1[C@H](Cn2nnc3ccccc3c2=O)CC[C@@H]1C(=O)c1ccc(OCCC2CCOCC2)cc1	cell-free assay	competition with immobilised ligand	1 µM	85
CN(CCCC(F)(F)F)c1nccc(-c2cnn3ncccc23)n1	binding		1 µM	35
CNC(=O)[C@@H]1CC[C@@H](n2c(-c3ccc4cnccc4c3)nc3ccc(C(=O)NCc4cccc(C(N)=O)c4)cc32)C1	binding	competition with immobilised ligand	1 µM	100
C[C@@H](c1ccc(-n2cnc3c(N)ncnc32)cc1)N1CCc2nn(C)c(Cc3ccccc3)c2C1=O	binding	competition with immobilised ligand	0.1 µM	80
COc1ccc2c(c1)O[C@@H](c1ccc(OC)c(OC)c1)C[C@H]2NC(=O)C1(c2ccc3c(c2)OC(F)(F)O3)CC1	cell-free assay	competition with immobilised ligand	1 µM	80
Nc1ncc2c(n1)-c1c([nH]c3ccc(C#CC4CC4)cc13)CCCC2	binding	competition with immobilised ligand	1 µM	100
O=C(c1ccc(Nc2nccc(-c3cc4ccccc4s3)n2)cc1)N1CCC(N2CCCC2)CC1	binding	competition with immobilised ligand	1 µM	68
COC(=O)Nc1nc2ccc(C(=O)c3ccccc3)cc2[nH]1	cell-free assay	competition with immobilised ligand	10 µM	34
Cc1c(C(=O)O)cc(-c2ccc(C3CCNCC3)cc2)c2ccc(-c3ccc(C(F)(F)F)cc3)cc12	cell-free assay	competition with immobilised ligand	1 µM	100
O=C(NCCCN1CCOCC1)c1ccc(Nc2ncc(Cl)c(-c3ccc(Cl)s3)n2)cc1	binding	competition with immobilised ligand	1 µM	0.5
